In the EternaBench riboswitch data:

Tested on: MS2 coat protein
Assay: apparent Kd, MS2 coat protein; higher = weaker binding; RNA-MaP array; FMN 200 µM where present
Summary of the method: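 The titrant was SNAP-549-labelled MS2 coat protein, run from 0.7 or 1.5 nM in doubling steps to 3 µM. It was applied to designs transcribed by stalled E. coli RNA polymerase on Illumina sequencing-chip clusters, without ligand first and then with constant ligand, in 100 mM Tris-HCl pH 7.5, 80 mM KCl, 4 mM MgCl2, BSA, DTT, yeast tRNA and Tween-20. The apparent Kd is the median of filtered per-cluster binding-curve fits, with green signal normalised to red-channel RNA signal and control-cluster median Fmax.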

[1] = designed as: ON switch for flavin mononucleotide, no ligand
[2] = ligand present: flavin mononucleotide, designed as: ON switch for flavin mononucleotide
[3] = designed as: OFF switch for flavin mononucleotide, no ligand
[4] = ligand present: flavin mononucleotide, designed as: OFF switch for flavin mononucleotide

Sequence	apparent Kd [1] [nM]	apparent Kd [2] [nM]	apparent Kd [3] [nM]	apparent Kd [4] [nM]
UAAUCUCAGAUAGGAUAUAUAGGAUAACUUAAGACCUAACAUGAGGAUCACCCAUGUGAUUAUUCGUAGAAGGAUCAUUGAACA	259	263	–	–
AGUCCACAUGAGGAUCACCCAUGUCAGGAUAUCUGCUGGAAGAGGGCAGAAAGCCAGGAGAGAAGGGACCUGGG	–	–	37.9	74.5
CCUAGUUGGUAAGGAUAUCCUACACUAUUCUGACCCGUGCAGGCUACAUGAGGAUCACCCAUGUGGGAGAAGGUGCGUCAACGU	–	–	12.6	11.8
UGAUCUAUGUAGAAGGCCCAUAUCUAUAUUUAGGGAGGAUAUACAUGAGGAUCACCCAUGUAUAGAGCUGGUGGACUGGUCAGC	–	–	30.7	88.6
AACCUAUUACAGAAGGCCAGCUACAUGAGGAUCACCCAUGUCGAGUCAUGGAGGAUAUGUAGUAAUUCACUCGCAGAUGAGUAC	29.8	5.33	–	–
GCAGAACAUGAGGAUCACCCAUGUCUCUAAAGUCGAGGAUAUGGGCAGGUUAUAUCCGAACCAGAAGGCGAUCUGC	127	43.8	–	–
AAUUAUUUACAGAAGGAGUAAGAUUUUGUAUUACUAGGAUAUGUUAACAUGAGGAUCACCCAUGUGUUUGUAGGUUUUUUAUGU	–	–	12.2	8.54
AAGAGCGAUUCUCCCUUCCUACAUGAGGAUCACCCAUGUACGAGAAGGCGCCGUGUAUACAACGGUGAGGAUAUCGUACGUUAC	–	–	5.46	10.7
GCACCAUUGCAAGGAUAUCCUACAGAGGGUGCAGGAGAAGGUGCAUUGGUGAGACUAUAGGACAUGAGGAUCACCCAUGUACCG	68	32.7	–	–
GCUACGUCAGGAUAUCUGAUGUCUAACUUCGGUUAGACAUCAGAGAAGGGACAUGAGGAUCACCCAUGUAGCAA	–	–	93.5	122
GUUCAGUCAGGAUAUUUGUAACGCUCGGUAUCGAGUGGUAAGAAGAAGGGACAUGAGGAUCACCCAUGUCAGUA	–	–	20.1	17.6
UGCAUGCUAGGAUAUACGGGACAUUAGGGUUCGUUGUGUGGACAUGAGGAUCACCCAUGUAGAAGGAGCGUGCU	–	–	85.6	243
GCCAGUUAUGUAGGAUAUGCGCGGCGAGCCUGAGCAGAAGGACAUGAGGAUCACCCAUGUGUUGCGGUUUGAGUACUAAUCGCU	–	–	31.5	171
AAACACGGACAUGAGGAUCACCCAUGUGGCGAAAGCCUUGGGAGAAGGAUUAAUGCAAAGCAUAAAUAGGAUAUUCAUACCGUG	1270	243	–	–
ACAUGCAUAGCGAUAUGAUCGAGAGAUCAUGUCGCUAAAUUUAGAAGGACAUGAGGAUCACCCAUGUAGGAUAUGGGAGCAUGA	44.7	11.1	–	–
AGAUUCAUGGCCCGUUUGGGCCCACAUGAGGAUCACCCAUGUGAGGAUAUGACGUACCUGACUCGUCAGAAGGCGCAUGCGAAA	–	–	7.45	16.7
AAUCAGUCAGGAUAUCGUUAAUUUAAUUGUUUGUUUUAGUUCGAGAAGGGACAUGAGGAUCACCCAUGUACUUA	–	–	24.8	26.8
GCAACGCCUGACAUGAGGAUCACCCAUGUUAGAUUGUUAUGUCAGGAUAUAGUCUAGAAACUAGACUAGAAGGGAUGUGUUGCU	703	131	–	–
GUAGCUAUCGGAGGAUAUCCUCAGCGGAAACGCACAUGAGGAUCACCCAUGUAAAUAAAUAAUUAAGAGAAGGCCGAUAGCUAC	706	55	–	–
UUAUUAUAUGUAGGAUAUGCAUAUUAUUAUUAUGCAGAAGGACAUGAGGAUCACCCAUGUAUAUUAUUAUUGUAUAUUAUAUAU	–	–	28.4	46.1
AGUGCUAGAGGAUAUGCAGUGGCGUUCUGUAUUCACAGCUCACAUGAGGAUCACCCAUGUAGAAGGCUAGCUAC	–	–	23.6	106

Sequence	apparent Kd [1] [nM]	apparent Kd [2] [nM]	apparent Kd [3] [nM]	apparent Kd [4] [nM]
AAAUAGCGAGGAUAUACAUGAGGAUCACCCAUGUGGACUGAUGUCGCGUGAUUCAGUGGUAGAAGGUGCUCAAA	–	–	45.4	76.3
CCUGAGUCAGGAUAUUGUACCAGCCUGAAGCCAGGCUGACCCAAGAAGGGACAUGAGGAUCACCCAUGUGAAAA	–	–	27	25.6
CCUACCAUCACAGGAUAUGCUAUCCUUUGGGUAGCAGAAGGGUGAUAACAUGAGGAUCACCCAUGUGGUAGGCCCGGUGACGGG	768	227	–	–
GUUGCUACUGAGGAUAUUAUUUUAUUCGACUGAUAAGAAGGCAGUACAUGAGGAUCACCCAUGUGGGUAGCCAG	–	–	23.8	67.8
GGAUCCAACACAGGAUAUGCUGGACUUUGUCCAGCAGAAGGGUGACAUGAGGAUCACCCAUGUAAUAGGAUCCAUAUAUUUAAU	624	198	–	–
GUACUGUAGUGAGGAUAUACGAGAUCGAUAGAUCGGCGAUCCAAUAAUACAUGAGGAUCACCCAUGUAGAAGGCACUUCAGUAC	–	–	7.07	99
AUCAGCUCGUCAGGAUAUACGUCACUGCGUCAGCAGUGUGGUAAGAUCACAUGAGGAUCACCCAUGUAGAAGGGUCGAGCUGAU	–	–	17.7	349
AUUAUACAUGAGGAUCACCCAUGUAAUUAAUUAAUUAAGAUCAAGGAUAUCAGCUCGAUUAGAGCUGAGAAGGUGAUCACAUGU	402	292	–	–
AUCAGCUCGUCAGGAUAUACGUCACUGCGUCAGCAGUGUGGUAAGAUCACAUGAGGAUCACCCAUGUAGAAGGGACGAGCAGAU	–	–	13.7	262
CAAUUCCGAGGAUAUACAUGAGGAUCACCCAUGUCGGGCCUCAGCGUUUAGCGCGUAAGUAGAAGGUGGGUUUC	–	–	30.4	41.1
UUGGACGUCGUAGGAUAUGUAGGAUAUUCCGACAUGAGGAUCACCCAUGUUGACAUGGAAGAAGGACAGAAGGACGAUGUCCAU	4.14	3.48	–	–
UGUUUAUAUGAAGGAUAUACUUAACAUGAGGAUCACCCAUGUGGUGUUGUGAGUGAGUGAGUUUAGUAGAAGGUCAAUUAUUUU	–	–	286	643
AUAUAUAUAUAAGGAUAUGUAUAUCCAACAUGAGGAUCACCCAUGUUGAGGAUCACCCAUGUAAAGCAGAAGGUAUAUAUAUAU	29.1	18	–	–
GUGUUGUCAGGAUAUCUUACAUAACUAUCGUUGUUACCAUUGGAGAAGGGACAUGAGGAUCACCCAUGUUAUCG	–	–	24.3	25.4
GGGUUCAUGUAAGGAUAUGUAUUGUUAAUCGGAGCAGAAGGUACAUGAGGAUCACCCAUGUCAACCUAGAGCAAGGCUUCUUAG	–	–	19.7	58
AAAAAGCGAGGAUAUACAUAGCUAAGACAUGUAAGCGAAAAACAUGAGGAUCACCCAUGUAGAAGGCGCAAAAA	–	–	17.7	18.2
GCAUGUUGGUAGGAUAUGCAGCGAAAACCGCGAGUAGAAGGAUUGACAUGAGGAUCACCCAUGUGAACCUAAGG	–	–	27.1	59.2
GUGAUAUUGUAAGGAUAUACUCUGUGAUGAAGAGUAGAAGGUACUUACAUGAGGAUCACCCAUGUUUAACGAGAUACUAAUCGU	198	76.9	–	–
GUACGUGGACAGAAGGCGACAUGAGGAUCACCCAUGUUGGCUCGGGUACGAGCAAUCCGCGUGAUUGAGGAUAUGUCUGCGGGC	–	–	6.25	9.93
UGUUAAAUUGAUCCUGCAAGUACAUGAGGAUCACCCAUGUGCUAGGAUAUCGCGCAGCUAAAGACCGAGAAGGAGCACAAUGUA	–	–	39.2	97.7
AAAAGGUCAGGAUAUGCGAGCGGCAGGGAGGCAGGUCGGUGGCAGAAGGGACAUGAGGAUCACCCAUGUUAAAA	–	–	35	34.1
